{"source": "ChEMBL document CHEMBL3797202", "about": "“Novel Oxindole Sulfonamides and Sulfamides: EPZ031686, the First Orally Bioavailable Small Molecule SMYD3 Inhibitor” (ACS Med Chem Lett, 2016)", "key": {"[1]": {"experiment": "AUC (0 to infinity) in CD1 mouse at 5 mg/kg, administered through oral gavage measured up to 24 hrs by LC-MS/MS analysis", "format": "ADME, organism-based", "parameters": "dose 5 mg/kg, time infinity, route oral", "details": "in vivo", "in_short": "(§1)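 Male CD-1 mice received a single bolus: 1 mg/kg i.v., or 5 or 50 mg/kg p.o. Values are mean ± SD, n = 3. […] Bioavailability was determined separately for each oral dose.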"}, "[2]": {"experiment": "Terminal half life in CD1 mouse at 50 mg/kg, administered through oral gavage by LC-MS/MS analysis", "format": "ADME, organism-based", "details": "in vivo, read-out: beta t1/2 (converted)", "in_short": "as §1"}, "[3]": {"experiment": "AUC (0 to last) in CD1 mouse at 50 mg/kg, administered through oral gavage measured up to 24 hrs by LC-MS/MS analysis", "format": "ADME, organism-based", "parameters": "dose 50 mg/kg, route oral, time 0 - last", "details": "in vivo", "in_short": "as §1"}, "[4]": {"target": "Histone-lysine N-methyltransferase PRDM9 (Homo sapiens) (UniProt Q9NQV7)", "sequence (Q9NQV7 whole entry)": "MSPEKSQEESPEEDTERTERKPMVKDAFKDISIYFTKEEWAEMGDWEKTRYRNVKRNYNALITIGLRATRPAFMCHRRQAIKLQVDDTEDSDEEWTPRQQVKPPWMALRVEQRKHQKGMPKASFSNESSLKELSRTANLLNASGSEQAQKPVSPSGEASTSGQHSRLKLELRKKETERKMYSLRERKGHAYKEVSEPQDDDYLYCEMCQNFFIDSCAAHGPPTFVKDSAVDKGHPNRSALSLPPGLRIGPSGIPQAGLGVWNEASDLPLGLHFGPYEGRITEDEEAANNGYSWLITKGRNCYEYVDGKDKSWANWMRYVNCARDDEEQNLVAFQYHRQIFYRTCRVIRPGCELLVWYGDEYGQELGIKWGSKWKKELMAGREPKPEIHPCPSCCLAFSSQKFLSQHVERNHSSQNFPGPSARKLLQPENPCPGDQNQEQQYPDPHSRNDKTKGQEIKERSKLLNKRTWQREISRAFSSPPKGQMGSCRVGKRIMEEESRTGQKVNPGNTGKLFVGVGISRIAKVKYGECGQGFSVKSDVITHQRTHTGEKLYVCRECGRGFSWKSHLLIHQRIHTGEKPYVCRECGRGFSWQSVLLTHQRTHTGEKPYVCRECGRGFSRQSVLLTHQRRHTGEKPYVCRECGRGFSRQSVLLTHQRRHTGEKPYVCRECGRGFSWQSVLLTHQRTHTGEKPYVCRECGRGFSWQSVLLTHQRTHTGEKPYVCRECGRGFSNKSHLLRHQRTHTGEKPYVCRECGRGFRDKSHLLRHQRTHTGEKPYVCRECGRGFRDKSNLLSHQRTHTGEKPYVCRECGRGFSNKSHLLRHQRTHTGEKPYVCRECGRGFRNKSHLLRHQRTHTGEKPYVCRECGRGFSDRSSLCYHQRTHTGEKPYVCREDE", "experiment": "Inhibition of PRDM9 (unknown origin) at 10 uM relative to control"}, "[5]": {"target": "Protein arginine N-methyltransferase 8 (Homo sapiens) (UniProt Q9NR22)", "sequence (Q9NR22 2-394 limits assumed)": "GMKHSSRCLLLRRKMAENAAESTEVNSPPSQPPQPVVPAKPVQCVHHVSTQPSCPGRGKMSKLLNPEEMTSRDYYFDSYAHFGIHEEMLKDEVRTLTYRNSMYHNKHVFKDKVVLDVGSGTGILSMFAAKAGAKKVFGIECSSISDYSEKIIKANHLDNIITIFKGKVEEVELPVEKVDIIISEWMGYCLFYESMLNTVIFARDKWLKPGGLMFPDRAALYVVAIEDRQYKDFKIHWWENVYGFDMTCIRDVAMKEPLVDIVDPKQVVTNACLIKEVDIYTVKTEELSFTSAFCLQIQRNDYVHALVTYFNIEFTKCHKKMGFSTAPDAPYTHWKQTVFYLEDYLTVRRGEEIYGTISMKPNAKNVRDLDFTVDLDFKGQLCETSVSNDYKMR", "experiment": "Inhibition of PRMT8 (unknown origin) at 10 uM relative to control"}, "[6]": {"target": "Histone-lysine N-methyltransferase EZH2 (Homo sapiens) (UniProt Q15910)", "sequence (Q15910 whole entry, looked up)": "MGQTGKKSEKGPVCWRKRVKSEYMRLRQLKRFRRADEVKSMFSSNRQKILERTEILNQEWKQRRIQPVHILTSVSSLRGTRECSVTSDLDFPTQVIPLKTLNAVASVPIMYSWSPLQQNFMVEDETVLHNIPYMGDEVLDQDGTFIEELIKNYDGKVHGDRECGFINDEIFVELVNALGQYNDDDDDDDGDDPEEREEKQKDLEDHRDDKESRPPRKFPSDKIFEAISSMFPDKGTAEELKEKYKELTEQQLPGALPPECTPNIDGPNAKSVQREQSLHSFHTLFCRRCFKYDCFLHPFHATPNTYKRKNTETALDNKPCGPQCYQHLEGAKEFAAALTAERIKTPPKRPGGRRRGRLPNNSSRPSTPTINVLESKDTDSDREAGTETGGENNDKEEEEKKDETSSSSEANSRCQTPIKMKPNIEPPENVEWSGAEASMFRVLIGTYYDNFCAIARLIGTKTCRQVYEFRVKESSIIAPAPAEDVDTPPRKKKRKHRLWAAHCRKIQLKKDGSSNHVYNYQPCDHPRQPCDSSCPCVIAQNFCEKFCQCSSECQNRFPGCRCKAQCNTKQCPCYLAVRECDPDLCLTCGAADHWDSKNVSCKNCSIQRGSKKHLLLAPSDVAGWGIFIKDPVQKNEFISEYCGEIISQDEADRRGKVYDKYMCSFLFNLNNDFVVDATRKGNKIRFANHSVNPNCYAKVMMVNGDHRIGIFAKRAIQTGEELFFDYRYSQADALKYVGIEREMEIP", "experiment": "Inhibition of EZH2 (unknown origin) at 10 uM relative to control"}, "[7]": {"target": "T1, Histone-lysine N-methyltransferase SMYD3 (Homo sapiens, UniProt Q9H7B4)", "T1 sequence (Q9H7B4 whole entry)": "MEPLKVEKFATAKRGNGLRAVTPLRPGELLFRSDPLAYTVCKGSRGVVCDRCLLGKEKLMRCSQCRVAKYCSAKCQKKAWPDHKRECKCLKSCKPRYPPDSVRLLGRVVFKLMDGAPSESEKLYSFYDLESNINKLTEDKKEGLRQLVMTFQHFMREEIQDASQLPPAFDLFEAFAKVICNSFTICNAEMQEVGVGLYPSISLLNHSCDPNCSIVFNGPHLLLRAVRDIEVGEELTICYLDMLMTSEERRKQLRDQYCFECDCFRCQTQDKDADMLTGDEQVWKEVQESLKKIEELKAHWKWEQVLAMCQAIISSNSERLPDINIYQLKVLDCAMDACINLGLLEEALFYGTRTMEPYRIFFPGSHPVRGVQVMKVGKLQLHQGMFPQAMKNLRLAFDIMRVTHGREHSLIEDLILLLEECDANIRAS", "experiment": "Inhibition of full length N-terminal His-tagged SMYD3 (1 to 428 residues) (unknown origin) expressed in Escherichia coli using N-terminal GST-tagged MEKK2 as substrate preincubated for 30 mins followed by substrate addition by scintillation proximity assay in presence of [3H]SAM"}, "[8]": {"experiment": "AUC (0 to infinity) in CD1 mouse at 50 mg/kg, administered through oral gavage measured up to 24 hrs by LC-MS/MS analysis", "format": "ADME, organism-based", "parameters": "dose 50 mg/kg, time infinity, route oral", "details": "in vivo", "in_short": "as §1"}, "[9]": {"experiment": "Cmax in CD1 mouse at 5 mg/kg, administered through oral gavage measured up to 24 hrs by LC-MS/MS analysis", "format": "ADME, organism-based", "parameters": "dose 5 mg/kg, route oral", "details": "in vivo", "in_short": "as §1"}, "[10]": {"target": "T2, Protein arginine N-methyltransferase 7 (Homo sapiens) (UniProt Q9NVM4)", "T2 sequence (whole entry)": "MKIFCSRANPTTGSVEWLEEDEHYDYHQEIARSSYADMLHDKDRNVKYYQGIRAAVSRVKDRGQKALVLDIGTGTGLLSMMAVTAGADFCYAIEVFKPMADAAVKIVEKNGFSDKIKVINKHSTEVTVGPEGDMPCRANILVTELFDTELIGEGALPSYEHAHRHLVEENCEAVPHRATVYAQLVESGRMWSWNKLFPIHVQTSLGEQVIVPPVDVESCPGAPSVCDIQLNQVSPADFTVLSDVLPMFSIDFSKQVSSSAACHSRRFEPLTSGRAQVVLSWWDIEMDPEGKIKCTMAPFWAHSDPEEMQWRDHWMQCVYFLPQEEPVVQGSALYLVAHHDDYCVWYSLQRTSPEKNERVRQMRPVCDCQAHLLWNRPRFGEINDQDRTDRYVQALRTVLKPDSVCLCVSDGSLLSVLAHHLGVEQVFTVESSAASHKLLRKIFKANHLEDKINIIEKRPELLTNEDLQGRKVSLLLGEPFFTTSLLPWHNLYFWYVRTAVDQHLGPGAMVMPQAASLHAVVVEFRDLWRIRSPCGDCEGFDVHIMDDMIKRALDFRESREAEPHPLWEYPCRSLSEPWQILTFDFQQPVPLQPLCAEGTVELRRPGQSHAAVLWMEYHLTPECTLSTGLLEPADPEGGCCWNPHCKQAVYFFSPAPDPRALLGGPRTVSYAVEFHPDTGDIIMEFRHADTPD", "experiment": "Inhibition of PRMT7 (unknown origin) at 10 uM relative to control"}, "[11]": {"experiment": "AUC (0 to last) in CD1 mouse at 1 mg/kg, iv as bolus dose measured up to 24 hrs by LC-MS/MS analysis", "format": "ADME, organism-based", "parameters": "dose 1 mg/kg, time 0 - last, route intravenous", "details": "in vivo", "in_short": "as §1"}, "[12]": {"experiment": "Fraction unbound in CD1 mouse plasma at 1 uM incubated for 16 hrs by LC-MS/MS based equilibrium dialysis method", "format": "ADME, cell-free"}, "[13]": {"experiment": "Clearance in CD1 mouse at 1 mg/kg, iv as bolus dose measured up to 24 hrs by LC-MS/MS analysis", "format": "ADME, organism-based", "details": "in vivo", "in_short": "as §1"}, "[14]": {"experiment": "Tmax in CD1 mouse at 5 mg/kg, administered through oral gavage by LC-MS/MS analysis", "format": "ADME, organism-based", "details": "in vivo", "in_short": "as §1"}, "[15]": {"experiment": "AUC (0 to infinity) in CD1 mouse at 1 mg/kg, iv as bolus dose measured up to 24 hrs by LC-MS/MS analysis", "format": "ADME, organism-based", "parameters": "dose 1 mg/kg, route intravenous, time infinity", "details": "in vivo", "in_short": "as §1"}, "[16]": {"experiment": "AUC (0 to last) in CD1 mouse at 5 mg/kg, administered through oral gavage measured up to 24 hrs by LC-MS/MS analysis", "format": "ADME, organism-based", "parameters": "dose 5 mg/kg, route oral, time 0 - last", "details": "in vivo", "in_short": "as §1"}, "[17]": {"target": "T3, Histone-lysine N-methyltransferase SETD7 (Homo sapiens) (UniProt Q8WTS6)", "T3 sequence (whole entry)": "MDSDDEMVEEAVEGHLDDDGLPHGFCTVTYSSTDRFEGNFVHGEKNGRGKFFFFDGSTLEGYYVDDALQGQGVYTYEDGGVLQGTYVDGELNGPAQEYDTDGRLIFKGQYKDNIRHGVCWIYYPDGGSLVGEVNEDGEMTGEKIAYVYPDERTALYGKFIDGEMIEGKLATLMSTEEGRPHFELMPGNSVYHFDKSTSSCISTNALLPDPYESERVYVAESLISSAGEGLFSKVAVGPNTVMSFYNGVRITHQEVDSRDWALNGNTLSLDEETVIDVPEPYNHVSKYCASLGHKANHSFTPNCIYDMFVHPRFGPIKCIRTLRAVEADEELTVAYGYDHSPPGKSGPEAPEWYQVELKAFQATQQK", "experiment": "Inhibition of SETD7 (unknown origin) at 10 uM relative to control"}, "[18]": {"experiment": "Drug excretion in CD1 mouse urine at 1 mg/kg, iv as bolus dose after 24 hrs by LC-MS/MS analysis", "format": "ADME, organism-based", "details": "read-out: Drug excretion", "in_short": "as §1"}, "[19]": {"experiment": "Renal clearance in CD1 mouse at 1 mg/kg, iv as bolus dose measured up to 24 hrs by LC-MS/MS analysis", "format": "ADME, organism-based, Kidney", "details": "in vivo", "in_short": "as §1"}, "[20]": {"experiment": "Oral bioavailability in CD1 mouse at 5 mg/kg measured up to 24 hrs by LC-MS/MS analysis", "format": "ADME, organism-based", "details": "in vivo", "in_short": "as §1"}, "[21]": {"experiment": "Oral bioavailability in CD1 mouse at 50 mg/kg measured up to 24 hrs by LC-MS/MS analysis", "format": "ADME, organism-based", "details": "in vivo", "in_short": "as §1"}}, "data": [{"compound": "O=C1Cc2cc(C(=O)N[C@H]3C[C@H]4CC[C@@H](C3)N4S(=O)(=O)CC3CCN(CCCC(F)(F)F)CC3)c(Cl)cc2N1", "values": [{"measurement": "AUC(0-inf)", "setting": "[1]", "result": 1480, "unit": "ng·h/mL"}, {"measurement": "half-life", "setting": "[2]", "result": 2.2, "unit": "h"}, {"measurement": "AUC(0-t) at 24 h", "setting": "[3]", "result": 21200, "unit": "ng·h/mL"}, {"measurement": "inhibition", "setting": "[4]", "result": "< 30", "unit": "%"}, {"measurement": "inhibition", "setting": "[5]", "result": "< 30", "unit": "%"}, {"measurement": "inhibition", "setting": "[6]", "result": "< 30", "unit": "%"}, {"measurement": "IC50", "setting": "[7]", "result": 3, "unit": "nM"}, {"measurement": "AUC(0-inf)", "setting": "[8]", "result": 21200, "unit": "ng·h/mL"}, {"measurement": "Cmax", "setting": "[9]", "result": 345, "unit": "ng/mL"}, {"measurement": "inhibition", "setting": "[10]", "result": "< 30", "unit": "%"}, {"measurement": "AUC(0-t) at 24 h", "setting": "[11]", "result": 603, "unit": "ng·h/mL"}, {"measurement": "fraction unbound at 16 h, 1 µM", "setting": "[12]", "result": 0.53}, {"measurement": "clearance", "setting": "[13]", "result": 27, "unit": "mL/min/kg"}, {"measurement": "Tmax", "setting": "[14]", "result": 0.89, "unit": "h"}, {"measurement": "AUC(0-inf)", "setting": "[15]", "result": 616, "unit": "ng·h/mL"}, {"measurement": "AUC(0-t) at 24 h", "setting": "[16]", "result": 1280, "unit": "ng·h/mL"}, {"measurement": "inhibition", "setting": "[17]", "result": "< 30", "unit": "%"}, {"measurement": "dose excreted at 24 h", "setting": "[18]", "result": 20, "unit": "%"}, {"measurement": "CL renal at 24 h", "setting": "[19]", "result": 5.3, "unit": "mL/min/kg"}, {"measurement": "bioavailability", "setting": "[20]", "result": 48, "unit": "%"}, {"measurement": "bioavailability", "setting": "[21]", "result": 69, "unit": "%"}]}, {"compound": "O=C1Cc2cc(C(=O)N[C@H]3C[C@H]4CC[C@@H](C3)N4S(=O)(=O)N3CCC(NCc4ccccc4)CC3)c(Cl)cc2N1", "values": [{"measurement": "inhibition", "setting": "[4]", "result": "< 30", "unit": "%"}, {"measurement": "inhibition", "setting": "[5]", "result": "< 30", "unit": "%"}, {"measurement": "inhibition", "setting": "[6]", "result": "< 30", "unit": "%"}, {"measurement": "inhibition", "setting": "[10]", "result": "< 30", "unit": "%"}, {"measurement": "fraction unbound at 16 h, 1 µM", "setting": "[12]", "result": 0.32}, {"measurement": "inhibition", "setting": "[17]", "result": "< 30", "unit": "%"}]}]}
